Laboratory results taken from ChEMBL document CHEMBL5724801, “EUbOPEN Chemogenomics Library - Multiplex” (2024).
Several values for one entry are separate records, joined by “and”; a condition that tells them apart may be missing. Equal values may be shown once.

Test system: Fibroblast
Assay: Multiplex assay against human fibroblast
Type: toxicity, cell-based
In short: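 On a CQ1 microscope at 37°C and 5% CO2, live cells were imaged after compound addition. They had been stained at seeding with Hoechst33342, BioTracker Green Microtubule Cytoskeleton Dye, MitoTracker Red and Annexin V Alexa Fluor 680. CellPathfinder machine-learning gating assigned cells to Hoechst high-intensity objects or normal cells, normal cells to healthy, pyknosed or fragmented nuclei, and pyknosed cells to mitotic or apoptotic. Tubulin, mitochondrial-mass and membrane-permeability phenotypes are per cents of healthy-nucleus cells.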

[1] = 12 h, 1 µM, compound concentration 1 uM
[2] = 12 h, 10 µM, compound concentration 10 uM
[3] = 24 h, 1 µM, compound concentration 1 uM
[4] = 24 h, 10 µM, compound concentration 10 uM
[5] = 48 h, 1 µM, compound concentration 1 uM
[6] = 48 h, 10 µM, compound concentration 10 uM

Cc1c(C(=O)NCCCN(C)C)sc2ncnc(Nc3ccc(F)cc3OC(C)CF)c12 (configuration not stated)
Population Fragmented Nuclei (%) [1]: 17.37% and 8.18%
Population Healthy Nuclei (%) [1]: 51.64% and 79.93%
Population Hoechst High Intensity Objects (%) [1]: 0%
Population Membrane Permeable-Phenotype (%) [1]: 0.91% and 2.79%
Population Mitochondria Different-Phenotype (%) [1]: 15.45% and 13.95%
Population Mitotic Cells (%) [1]: 92.42% and 75%
Population Normal (%) [1]: 100%
Population Pyknosed Nuclei (%) [1]: 30.99% and 11.9%
Population Tubulin-Different-Phenotype (%) [1]: 30.91% and 38.14%
Total Cell Count [1]: 213 and 269
Population Apoptotic (%) [2]: 19.3% and 27.27%
Population Fragmented Nuclei (%) [2]: 12.69% and 4.88%
Population Healthy Nuclei (%) [2]: 43.46% and 60.98%
Population Hoechst High Intensity Objects (%) [2]: 0%
Population Membrane Permeable-Phenotype (%) [2]: 10.62% and 8%
Population Mitochondria Different-Phenotype (%) [2]: 35.4% and 21.45%
Population Mitotic Cells (%) [2]: 80.7% and 72.73%
Population Normal (%) [2]: 100%
Population Pyknosed Nuclei (%) [2]: 43.85% and 34.15%
Population Tubulin-Different-Phenotype (%) [2]: 46.9% and 77.82%
Total Cell Count [2]: 260 and 451
Population Fragmented Nuclei (%) [3]: 16.28% and 8.79%
Population Healthy Nuclei (%) [3]: 68.99% and 76.87%
Population Hoechst High Intensity Objects (%) [3]: 0%
Population Membrane Permeable-Phenotype (%) [3]: 2.25% and 3.81%
Population Mitochondria Different-Phenotype (%) [3]: 5.06% and 8.05%
Population Mitotic Cells (%) [3]: 94.74% and 72.73%
Population Normal (%) [3]: 100%
Population Pyknosed Nuclei (%) [3]: 14.73% and 14.33%
Population Tubulin-Different-Phenotype (%) [3]: 28.09% and 38.14%
Total Cell Count [3]: 258 and 307
Population Apoptotic (%) [4]: 33.11% and 50.51%
Population Fragmented Nuclei (%) [4]: 9.29% and 4.55%
Population Healthy Nuclei (%) [4]: 35.69% and 45.45%
Population Hoechst High Intensity Objects (%) [4]: 0%
Population Membrane Permeable-Phenotype (%) [4]: 13.54% and 11.11%
Population Mitochondria Different-Phenotype (%) [4]: 40.62% and 36.11%
Population Mitotic Cells (%) [4]: 66.89% and 49.49%
Population Normal (%) [4]: 100%
Population Pyknosed Nuclei (%) [4]: 55.02% and 50%
Population Tubulin-Different-Phenotype (%) [4]: 75% and 87.78%
Total Cell Count [4]: 269 and 396
Population Apoptotic (%) [5]: 28.57% and 61.54%
Population Fragmented Nuclei (%) [5]: 15.91% and 10.44%
Population Healthy Nuclei (%) [5]: 79.55% and 85.44%
Population Hoechst High Intensity Objects (%) [5]: 0%
Population Membrane Permeable-Phenotype (%) [5]: 0% and 7.04%
Population Mitochondria Different-Phenotype (%) [5]: 6.94% and 2.59%
Population Mitotic Cells (%) [5]: 71.43% and 38.46%
Population Normal (%) [5]: 100%
Population Pyknosed Nuclei (%) [5]: 4.55% and 4.11%
Population Tubulin-Different-Phenotype (%) [5]: 15.92% and 33.7%
Total Cell Count [5]: 308 and 316
Population Apoptotic (%) [6]: 51.69% and 82.89%
Population Fragmented Nuclei (%) [6]: 13.56% and 8.54%
Population Healthy Nuclei (%) [6]: 48.73% and 29.67%
Population Hoechst High Intensity Objects (%) [6]: 0%
Population Membrane Permeable-Phenotype (%) [6]: 14.78% and 17.81%
Population Mitochondria Different-Phenotype (%) [6]: 50.43% and 54.79%
Population Mitotic Cells (%) [6]: 48.31% and 17.11%
Population Normal (%) [6]: 100%
Population Pyknosed Nuclei (%) [6]: 37.71% and 61.79%
Population Tubulin-Different-Phenotype (%) [6]: 76.52% and 83.56%
Total Cell Count [6]: 236 and 246

Cc1c(-c2cc(-c3ccccc3Cl)no2)cnn1C1CCNCC1.Cl
Population Fragmented Nuclei (%) [1]: 12.32% and 5.31%
Population Healthy Nuclei (%) [1]: 58.77% and 79.2%
Population Hoechst High Intensity Objects (%) [1]: 0%
Population Membrane Permeable-Phenotype (%) [1]: 4.03% and 3.91%
Population Mitochondria Different-Phenotype (%) [1]: 17.74% and 8.94%
Population Mitotic Cells (%) [1]: 93.44% and 68.57%
Population Normal (%) [1]: 100%
Population Pyknosed Nuclei (%) [1]: 28.91% and 15.49%
Population Tubulin-Different-Phenotype (%) [1]: 32.26% and 22.91%
Total Cell Count [1]: 211 and 226
Population Apoptotic (%) [2]: 18.52% and 39.56%
Population Fragmented Nuclei (%) [2]: 8.72% and 4.05%
Population Healthy Nuclei (%) [2]: 41.74% and 54.95%
Population Hoechst High Intensity Objects (%) [2]: 0%
Population Membrane Permeable-Phenotype (%) [2]: 10.99% and 13.93%
Population Mitochondria Different-Phenotype (%) [2]: 46.15% and 28.69%
Population Mitotic Cells (%) [2]: 81.48% and 60.44%
Population Normal (%) [2]: 100%
Population Pyknosed Nuclei (%) [2]: 49.54% and 40.99%
Population Tubulin-Different-Phenotype (%) [2]: 73.63% and 83.61%
Total Cell Count [2]: 218 and 222
Population Apoptotic (%) [3]: 8% and 20.83%
Population Fragmented Nuclei (%) [3]: 12.4% and 7.5%
Population Healthy Nuclei (%) [3]: 67.6% and 82.5%
Population Hoechst High Intensity Objects (%) [3]: 0%
Population Membrane Permeable-Phenotype (%) [3]: 4.73% and 1.01%
Population Mitochondria Different-Phenotype (%) [3]: 7.69% and 3.54%
Population Mitotic Cells (%) [3]: 92% and 79.17%
Population Normal (%) [3]: 100%
Population Pyknosed Nuclei (%) [3]: 20% and 10%
Population Tubulin-Different-Phenotype (%) [3]: 33.73% and 29.8%
Total Cell Count [3]: 250 and 240
Population Apoptotic (%) [4]: 36.97% and 65.81%
Population Fragmented Nuclei (%) [4]: 10.44% and 3.51%
Population Healthy Nuclei (%) [4]: 24.18% and 28.07%
Population Hoechst High Intensity Objects (%) [4]: 0%
Population Membrane Permeable-Phenotype (%) [4]: 25% and 20.83%
Population Mitochondria Different-Phenotype (%) [4]: 63.64% and 60.42%
Population Mitotic Cells (%) [4]: 63.03% and 34.19%
Population Normal (%) [4]: 100%
Population Pyknosed Nuclei (%) [4]: 65.38% and 68.42%
Population Tubulin-Different-Phenotype (%) [4]: 72.73% and 68.75%
Total Cell Count [4]: 182 and 171
Population Apoptotic (%) [5]: 25% and 11.11%
Population Fragmented Nuclei (%) [5]: 10.69% and 10.92%
Population Healthy Nuclei (%) [5]: 83.79% and 85.92%
Population Hoechst High Intensity Objects (%) [5]: 0%
Population Membrane Permeable-Phenotype (%) [5]: 4.12% and 11.48%
Population Mitochondria Different-Phenotype (%) [5]: 9.05% and 0.82%
Population Mitotic Cells (%) [5]: 75% and 88.89%
Population Normal (%) [5]: 100%
Population Pyknosed Nuclei (%) [5]: 5.52% and 3.17%
Population Tubulin-Different-Phenotype (%) [5]: 31.28% and 31.15%
Total Cell Count [5]: 290 and 284
Population Apoptotic (%) [6]: 53.41% and 92.06%
Population Fragmented Nuclei (%) [6]: 14.67% and 6.71%
Population Healthy Nuclei (%) [6]: 37.5% and 51.01%
Population Hoechst High Intensity Objects (%) [6]: 0%
Population Mitochondria Different-Phenotype (%) [6]: 43.48% and 21.05%
Population Normal (%) [6]: 100%
Population Pyknosed Nuclei (%) [6]: 47.83% and 42.28%
Population Tubulin-Different-Phenotype (%) [6]: 15.94% and 32.89%
Total Cell Count [6]: 184 and 149
